This is an account of results in ChEMBL document CHEMBL1221400, “Synthesis, antimalarial activity, and cellular toxicity of new arylpyrrolylaminoquinolines” (Bioorg Med Chem, 2010).

The nature of series [1]: Cytotoxicity against mouse WEHI13 cells after 72 hrs by MTT assay. It counts as cell-based. The gist of the method:
(§1)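 Cells were exposed to serial dilutions of compound for 72 h at 37 °C in 5% CO2. MTT was then added for another 3 h, and formazan was dissolved in SDS/DMF lysing buffer at pH 4.7. Absorbance was read at 550 nm against a 650 nm reference. […] Media: HMEC-1 in MCDB 131 with 10% FCS, EGF and hydrocortisone; K562 and WEHI 13 in RPMI 1640 with 10% FCS; HDF in DMEM with 10% FCS.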
In general terms: Tetrazolium dyes change colour on reduction, which living cells bring about.

Series [2] in a line: Cytotoxicity against human K562 cells after 72 hrs by MTT assay. It counts as cell-based. In a few lines: as §1
Series [3] is described as follows: Cytotoxicity against HMEC1 cells after 72 hrs by MTT assay. In kind it is cell-based, HMEC-1. As to conditions: human. The gist of the method: as §1
Series [4] has as its system Plasmodium falciparum. The experiment in a line: Ratio of IC50 for chloroquine-resistant Plasmodium falciparum W2 to IC50 for chloroquine-sensitive Plasmodium falciparum D10.
A short description of series [5]: Inhibition of beta-hematin formation assessed as molar equivalents by BHIA assay relative to hemin. In kind it is functional.
A short description of series [6]: Cytotoxicity against HDF after 72 hrs by MTT assay. It counts as cell-based. The following applies: human. The gist of the method: as §1
The subject of series [7] is Plasmodium falciparum. The series can be described thus: Antimalarial activity against chloroquine-sensitive Plasmodium falciparum D10 infected in human A+ RBC after 72 hrs by parasite LDH assay. It counts as functional, organism-based. As to conditions: D10, 72 h. In a few lines: (§2)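 P. falciparum (D10 CQ-sensitive; W2 CQ-resistant) kept at 5% hematocrit in human A+ red cells in RPMI 1640 with 1% AlbuMax, hypoxanthine, 20 mM Hepes and glutamine, at 37 °C under 1% O2/5% CO2/94% N2. Asynchronous cultures (1–1.5% parasitaemia, 1% final hematocrit) were exposed to serial dilutions (final DMSO <1%) for 72 h. pLDH activity was read at OD650. IC50 given as mean ± SD of ≥3 experiments run in duplicate.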

Series [8] concerns Plasmodium falciparum. The experiment in a line: Antimalarial activity against chloroquine-resistant Plasmodium falciparum W2 infected in human A+ erythrocytes after 72 hrs by parasite LDH assay. In kind it is functional, organism-based. As to conditions: W2, 72 h. The gist of the method:
as §2

Series [9] relates to Plasmodium falciparum. The series can be described thus: Ratio of chloroquine IC50 to compound IC50 for chloroquine-resistant Plasmodium falciparum W2.
Series [10] deals with Plasmodium falciparum. The experiment in a line: Ratio of chloroquine IC50 to compound IC50 for chloroquine-sensitive Plasmodium falciparum D10.
Series [11] in a line: Distribution coefficient, log D of the compound at pH 7.4. The following applies: octanol/water. In kind it is physicochemical.
Series [12] can be described thus: Octanol-water partition coefficient, log P of the compound. In kind it is physicochemical.
Series [13] is described as follows: Vacuolar accumulation ratio of the compound at pH 5.2. It counts as ADME.
The nature of series [14]: Lipid accumulation ratio of the compound at pH 7.4. It counts as physicochemical.

On to `CCN(CC)Cc1cc(-c2ccccc2)n(Nc2ccnc3cc(Cl)ccc23)c1C`, for which the CC50 (as a rule, the concentration at which the toxic effect on the cells reaches its halfway point) at 72 h in [1] came to 4380 nM; in series [2] it was 3620 nM; in [3], 16700 nM. Also, in series [4], the “Ratio IC50” value stood at 1.4.
Turning to `CCN(CC)CCCC(C)Nc1ccnc2cc(Cl)ccc12` (stereo unspecified) [CHLOROQUINE], the cytotoxic concentration (CC50) at 72 h in [1] is above 38000 nM; in [2], above 25000 nM; in [3], above 32000 nM; in [6] it was above 38000 nM. For the same compound, the IC50 in [5] was found to be 1.27 equivalents.
For `CCN(CC)Cc1cc(-c2ccc(N)cc2)n(Nc2ccnc3cc(Cl)ccc23)c1C`, the results for the IC50 in series [7] and in [8] were 53.4 nM and 313 nM, respectively. Moreover, the “Ratio IC50” value in [9] was 0.9; in series [4], 5.8; in series [10] it was 0.5.
Regarding `CCN(CC)Cc1cc(-c2ccc(Cl)cc2)n(Nc2ccnc3cc(Cl)ccc23)c1C`, the half-maximal cytotoxic concentration (CC50) at 72 h worked out at 1450 nM in series [1] and 5810 nM in [3]. Moreover, the “Ratio IC50” value in [4] is reported as 1.6.
Consider `Cc1c(CN2CCCC2)cc(-c2ccccc2)n1Nc1ccnc2cc(Cl)ccc12`, for which the values for the cytotoxic concentration (CC50) at 72 h in series [1], in series [2] and in series [3] were 3880 nM, 2920 nM and 12900 nM, respectively. Besides, the log distribution coefficient (logD) (usually lipophilicity at a set pH, counting ionised and neutral species) in series [11] is 3.28. Further, the IC50 in [5] was 0.54 equivalents. Also, the logP (in general, a log measure of how a compound divides between an organic and an aqueous phase) in [12] amounted to 4.6. In addition, the figures for the Ratio in series [13] and in series [14] were 1698.2 and 1905.5, respectively. Moreover, in series [4], the “Ratio IC50” value is listed as 3.3.
Consider `Cc1c(CN2CCCC2)cc(-c2ccc(F)cc2)n1Nc1ccnc2cc(Cl)ccc12`, for which the CC50 at 72 h in series [1] amounted to 2710 nM; in series [2], 1660 nM; in [3], 10100 nM. This compound came in with a log distribution coefficient (logD) in series [11] of 3.45. In addition, the IC50 in series [7] turned out to be 32.6 nM; in series [8], 78.1 nM. In addition, in [12], the logP amounted to 4.86. The results for the Ratio in [13] and in [14] were 1548.8 and 2818.4, respectively. The “Ratio IC50” value is recorded as 5.7 in series [9], 2.4 in series [4] and 0.8 in [10].
With `CCN(CC)Cc1cc(-c2ccc(Cl)cc2)n(CCCNc2ccnc3cc(Cl)ccc23)c1C`, the IC50 in [7] stood at 26 nM; in [8], 180 nM. The “Ratio IC50” value in series [9] was found to be 2.3; in series [4], 6.9; in series [10], 0.7.
As to `Cc1c(CN2CCCC2)cc(-c2ccc(Cl)cc2)n1CCCNc1ccnc2cc(Cl)ccc12`, in series [11], the logD stood at 2.35. Also, the IC50 is 22.7 nM in [7], 0.82 equivalents in [5] and 243 nM in series [8]. The same compound displayed a lipophilicity (logP) in series [12] of 4.38. For the same compound, the results for the Ratio in series [13] and in series [14] were 24547.1 and 223.9, respectively. Besides, the figures for the “Ratio IC50” value in [9], in series [4] and in series [10] were 1.7, 10.7 and 0.8, respectively.
On to `Cc1c(CN2CCCC2)cc(-c2ccc(Cl)cc2)n1Nc1ccnc2cc(Cl)ccc12`, for which the CC50 at 72 h in series [1] worked out at 2060 nM; in series [3], 7180 nM. Also, the logD in [11] was determined as 4.06. For the same compound, the IC50 in [5] was found to be 0.36 equivalents. Besides, the logP in [12] was determined as 5.17. Moreover, the Ratio in series [13] was 1513.6; in [14] it was 11481.5. The “Ratio IC50” value in series [4] is recorded as 1.6.
In [11], `Cc1c(CN2CCCC2)cc(-c2ccc(N)cc2)n1Nc1ccnc2cc(Cl)ccc12` had a logD of 2.03. Moreover, the IC50 is 43.1 nM in series [7] and 455 nM in series [8]. In series [12], the logP was found to be 4.38. The Ratio is on record as 16982.4 in series [13] and 107.1 in series [14]. Further, the “Ratio IC50” value in series [9] was determined as 0.5; in series [4], 10.6; in series [10] it was 0.5.
Take `Cc1c(CN2CCCC2)cc(-c2ccc(C(F)(F)F)cc2)n1Nc1ccnc2cc(Cl)ccc12`: the 50% cytotoxic concentration (CC50) at 72 h in series [1] is 2680 nM; in series [2] it was 1220 nM; in series [3], 4700 nM. Besides, the log distribution coefficient (logD) in series [11] was 4.72. The figures for the IC50 in series [7] and in [8] were 58 nM and 59 nM, respectively. The compound further gave a logP in series [12] of 5.28. Also, the Ratio in [13] is recorded as 912; in series [14], 52480.8. For the same compound, the “Ratio IC50” value in series [9] came to 6.7; in [4], 1; in series [10], 0.5.
In the case of `CCN(CC)Cc1cc(-c2ccc(F)cc2)n(Nc2ccnc3cc(Cl)ccc23)c1C`, the cytotoxic concentration (CC50) at 72 h in [1] was 3020 nM; in series [2], 2360 nM; in [3], 18600 nM. The IC50 was 61.6 nM in series [7] and 79.8 nM in series [8]. Besides, the results for the “Ratio IC50” value in [9], in series [4] and in [10] were 5, 1.3 and 0.5, respectively.
For `CCN(CC)Cc1cc(-c2ccc(C)cc2)n(Nc2ccnc3cc(Cl)ccc23)c1C`, the figures for the CC50 at 72 h in [1], in series [3] and in [6] were 3650 nM, 7050 nM and 10300 nM, respectively. The IC50 in series [7] came to 32.7 nM; in [8] it was 55.4 nM. For the same compound, the “Ratio IC50” value in series [9] was 6.4; in [4], 1.7; in series [10] it was 0.6.
Take `Cc1ccc(-c2cc(CN3CCCC3)c(C)n2Nc2ccnc3cc(Cl)ccc23)cc1`: the values for the CC50 at 72 h in [1], in [3] and in series [6] were 4480 nM, 7150 nM and 13200 nM, respectively. The same compound showed a logD in series [11] of 3.91. Further, the figures for the IC50 in series [7], in series [5] and in series [8] were 30.7 nM, 0.45 equivalents and 65.8 nM, respectively. The compound further yielded a lipophilicity (logP) in series [12] of 5.19. Besides, the values for the Ratio in series [13] and in series [14] were 1862.1 and 8128.3, respectively. The “Ratio IC50” value in series [9] is given as 5.4; in series [4], 2.1; in [10] it was 0.6.
